Source: ChEMBL document CHEMBL3351368, “Biphenyl-4-carboxylic acid [2-(1H-indol-3-yl)-ethyl]-methylamide (CA224), a nonplanar analogue of fascaplysin, inhibits Cdk4 and tubulin polymerization: evaluation of in vitro and in vivo anticancer activity” (J Med Chem, 2014)
≈ marks a conversion by molar mass, not a printed value. Calls of active or inactive are those of the source.

Tests used:
A549 [1] = assay: Cell cycle arrest in human A549 cells assessed as accumulation of cells at S phase at IC50 concentration after 24 hrs by flow cytometry (reference value: 29%); assay type: functional
NCI-H460 [2] = assay: Antitumor activity against human NCI-H460 cells xenografted in SCID mouse assessed as inhibition of tumor growth at 100 mg/kg, ip relative to untreated control; assay type: functional, organism-based; set-up: dose 100 mg/kg
Outline: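 Female SCID mice (15-24 g, 6-8 weeks) were given 5.3 × 10^6 NCI-H460 cells s.c. on the dorsal side. At 4-6 mm tumours (about 6 days) they were randomised into groups of 6 or 7 and dosed i.p. for 9 consecutive days. Tumour size was recorded every 2-5 days; weight = L × W² × 0.5. %T/C and %GI = 100 − %T/C; Student t-test versus control.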

A549 [3] = assay: Reduction Cdk1 level in p53+, pRb+ human A549 cells at IC50 concentration after 24 hrs by Western blot analysis
Tubulin (Homo sapiens) [4] = target: T1, Tubulin (Homo sapiens) (UniProt P68371+Q9H4B7+P0DPH7+P68366+Q13509+Q71U36+P04350+Q3ZCM7+P07437+P68363+Q9BQE3+Q6PEY2+Q13885+Q9BVA1+Q9BUF5); assay: Inhibition of tubulin polymerization in p53+, pRb+ human A549 cells assessed as paclitaxel-mediated polymerization treated simultaneously measured after 30 mins by Western blot analysis; assay type: cell-based
[5] = Clearance in BALB/c mouse at 1 mg/kg, iv; assay type: ADME, organism-based; set-up: dose 1 mg/kg, route intravenous; conditions: in vivo
Outline: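 BALB/c mice given a single dose of 1.0 mg/kg IV or 10 mg/kg orally; plasma concentration followed over time and pharmacokinetic parameters derived from the time-concentration profile.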

LS174T [6] = assay: Increase in p27 level in p53+, pRb+ human LS 174T cells at IC50 concentration after 24 hrs by Western blot analysis
Mus musculus [7] = assay: Toxicity in human HCT116 cells xenografted in SCID mouse at 100 mg/kg, ip relative to untreated control; assay type: organism-based, HCT-116; set-up: dose 100 mg/kg, route intraperitoneal; conditions: in vivo
Outline: (§1)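 SCID male mice, 18-25 g, 6-8 weeks old, received 6.6 × 10^6 HCT-116 cells subcutaneously on the dorsal side. Randomized into groups of 7 at 4-6 mm tumors (about 5 days), then dosed intraperitoneally for 9 consecutive days. Tumor size recorded every 2-5 days, weight = L×W²×0.5; %GI = 100 − %T/C. Body weight taken daily relative to start; Student t-test.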

Homo sapiens [8] = organism: Homo sapiens; assay: Selectivity ratio of IC50 for human CDK2/cyclin A to IC50 for human CDK4/cyclin D1
LS174T [9] = assay: Reduction Cdk1 level in p53+, pRb+ human LS 174T cells at IC50 concentration after 24 hrs by Western blot analysis
[10] = Anticancer activity against p53 null, pRb+ human Calu1 cells assessed as reduction in colony formation efficiency at 3 uM after 24 hrs by visual count/crystal violet staining method; assay type: functional; conditions: Calu-1, 24 h
Outline: (§2)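 Long-term survival assay. A549 and Calu-1 cells treated with a range of concentrations, colonies counted, efficiency expressed as percent of colonies versus untreated cultures. Means and standard deviations of three independent experiments.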

Mus musculus [11] = assay: Toxicity in human HCT116 cells xenografted in SCID mouse assessed as change in body weight at 100 mg/kg, ip relative to untreated control; assay type: organism-based, HCT-116; set-up: dose 100 mg/kg, route intraperitoneal; conditions: in vivo; outline: as §1
[12] = Growth inhibition of mouse BNL-SVA.8 cells after 48 hrs by MTT assay; assay type: functional
Outline: (§3)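 MTT cell proliferation assay. IC50 (µM) was defined as the concentration giving 50% inhibition of cell growth.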

A549 [13] = assay: Induction of p21 level in p53+, pRb+ human A549 cells at IC50 concentration after 24 hrs by Western blot analysis
[14] = Solubility in simulated gastric fluid; assay type: ADME
A549 [15] = assay: Cell cycle arrest in human A549 cells assessed as accumulation of cells at G2/M phase at IC50 concentration after 24 hrs by flow cytometry (reference value: 22%); assay type: functional
Tubulin (Homo sapiens) [16] = target: T1, Tubulin (Homo sapiens); assay: Inhibition of tubulin (unknown origin) polymerization assessed as decrease in Vmax measured at 25 uM by spectrophotometry
Homo sapiens [17] = organism: Homo sapiens; assay: Inhibition of human PKA assessed as enzyme activity at 10 uM
CDK9/cyclin T1 = CDK9/cyclin T1 (Homo sapiens, UniProt P50750); assay: Binding affinity to human CDK9/cyclinT1; assay type: protein-complex assay
Chain of CDK9/cyclin T1 (O60563 whole entry): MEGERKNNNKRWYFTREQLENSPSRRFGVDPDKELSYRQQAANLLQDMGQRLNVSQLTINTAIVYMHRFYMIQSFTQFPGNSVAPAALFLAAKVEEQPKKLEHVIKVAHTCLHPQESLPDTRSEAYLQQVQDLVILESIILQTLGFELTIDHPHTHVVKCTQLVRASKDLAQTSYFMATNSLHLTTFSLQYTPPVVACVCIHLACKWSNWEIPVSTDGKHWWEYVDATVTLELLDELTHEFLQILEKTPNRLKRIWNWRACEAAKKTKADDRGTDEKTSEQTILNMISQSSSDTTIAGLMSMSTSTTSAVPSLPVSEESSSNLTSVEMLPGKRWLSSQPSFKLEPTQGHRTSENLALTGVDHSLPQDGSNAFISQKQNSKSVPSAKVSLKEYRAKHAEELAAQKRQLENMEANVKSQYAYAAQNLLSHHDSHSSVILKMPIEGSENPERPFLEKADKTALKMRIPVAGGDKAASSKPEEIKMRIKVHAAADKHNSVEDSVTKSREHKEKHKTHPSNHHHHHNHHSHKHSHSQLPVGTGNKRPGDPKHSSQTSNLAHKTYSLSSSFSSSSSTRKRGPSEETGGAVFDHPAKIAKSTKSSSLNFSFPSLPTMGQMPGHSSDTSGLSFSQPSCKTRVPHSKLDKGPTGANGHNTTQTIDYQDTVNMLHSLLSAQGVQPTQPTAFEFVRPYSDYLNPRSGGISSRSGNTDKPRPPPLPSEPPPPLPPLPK
Chain of CDK9/cyclin T1 (P50750 whole entry): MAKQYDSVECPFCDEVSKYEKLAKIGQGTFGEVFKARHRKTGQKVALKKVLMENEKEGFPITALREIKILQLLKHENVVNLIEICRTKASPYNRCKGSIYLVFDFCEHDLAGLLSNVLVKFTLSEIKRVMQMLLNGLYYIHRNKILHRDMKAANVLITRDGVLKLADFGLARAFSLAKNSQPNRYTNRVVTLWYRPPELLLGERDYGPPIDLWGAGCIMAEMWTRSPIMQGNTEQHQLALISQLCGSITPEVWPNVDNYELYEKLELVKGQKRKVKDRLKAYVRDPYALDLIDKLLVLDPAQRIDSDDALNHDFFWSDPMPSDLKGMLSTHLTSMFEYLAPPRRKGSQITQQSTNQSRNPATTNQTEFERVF

[18] = Growth inhibition of mouse BNL-CL2 cells after 48 hrs by MTT assay; assay type: functional, cell-based; conditions: BNL CL.2, 48 h; outline: as §3
Tubulin (Homo sapiens) [19] = target: T1, Tubulin (Homo sapiens); assay: Inhibition of tubulin polymerization in p53+, pRb+ human A549 cells assessed as paclitaxel-mediated polymerization treated followed by compound treatment measured after 30 mins by Western blot analysis; assay type: cell-based
[20] = target: Serine/threonine-protein kinase PLK3 (Homo sapiens) (UniProt Q9H4B4); assay: Inhibition of human Plk3 assessed as enzyme activity at 10 uM
Chain of Serine/threonine-protein kinase PLK3 (Homo sapiens) (Q9H4B4 whole entry, looked up): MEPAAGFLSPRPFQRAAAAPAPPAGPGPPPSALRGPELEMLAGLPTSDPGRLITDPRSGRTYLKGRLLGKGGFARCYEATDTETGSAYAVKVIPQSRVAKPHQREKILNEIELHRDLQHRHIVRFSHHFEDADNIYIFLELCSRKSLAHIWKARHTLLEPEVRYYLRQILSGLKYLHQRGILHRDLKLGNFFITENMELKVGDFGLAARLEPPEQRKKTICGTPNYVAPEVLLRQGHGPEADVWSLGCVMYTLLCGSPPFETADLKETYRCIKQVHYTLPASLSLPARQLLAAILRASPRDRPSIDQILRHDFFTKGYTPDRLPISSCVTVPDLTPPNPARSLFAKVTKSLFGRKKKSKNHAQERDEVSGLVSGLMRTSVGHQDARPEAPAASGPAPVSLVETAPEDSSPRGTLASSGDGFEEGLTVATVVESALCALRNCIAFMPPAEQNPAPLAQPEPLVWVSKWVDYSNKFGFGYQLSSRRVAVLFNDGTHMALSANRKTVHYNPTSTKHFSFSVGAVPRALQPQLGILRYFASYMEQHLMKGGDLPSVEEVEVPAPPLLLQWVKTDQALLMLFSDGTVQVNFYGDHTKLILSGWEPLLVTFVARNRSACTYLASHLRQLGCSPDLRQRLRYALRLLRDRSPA

[21] = target: Cyclin-dependent kinase 5/CDK5 activator 1 (Homo sapiens) (UniProt Q00535+Q15078); assay: Inhibition of human CDK5/p35 assessed as enzyme activity at 10 uM; assay type: protein-complex assay
Chain of Cyclin-dependent kinase 5/CDK5 activator 1 (Homo sapiens) (Q00535 whole entry): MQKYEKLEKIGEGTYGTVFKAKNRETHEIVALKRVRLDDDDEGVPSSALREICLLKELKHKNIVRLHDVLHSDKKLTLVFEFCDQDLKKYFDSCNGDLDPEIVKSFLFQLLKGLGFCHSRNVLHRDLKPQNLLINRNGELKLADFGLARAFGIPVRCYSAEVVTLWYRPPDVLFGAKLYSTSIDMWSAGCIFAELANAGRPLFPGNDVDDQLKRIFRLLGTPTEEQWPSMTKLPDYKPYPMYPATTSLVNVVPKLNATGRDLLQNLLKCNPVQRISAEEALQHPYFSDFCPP
Chain of Cyclin-dependent kinase 5/CDK5 activator 1 (Homo sapiens) (Q15078 99-307 partner limits assumed): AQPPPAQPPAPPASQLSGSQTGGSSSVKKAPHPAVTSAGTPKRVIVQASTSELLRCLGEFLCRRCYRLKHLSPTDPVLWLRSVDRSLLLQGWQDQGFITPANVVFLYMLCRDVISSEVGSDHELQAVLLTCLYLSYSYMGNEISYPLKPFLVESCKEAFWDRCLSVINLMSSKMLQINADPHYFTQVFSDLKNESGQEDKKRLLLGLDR

[22] = Antitumor activity against human HCT116 cells xenografted in SCID mouse assessed as inhibition of tumor growth at 100 mg/kg, ip relative to untreated control; assay type: functional; conditions: HCT-116, ip, route intraperitoneal; outline: as §1
A549 [23] = assay: Induction of apoptosis in p53+, pRb+ human A549 cells assessed as fragmented nuclei/distrupted cell membrane at 1 to 10 uM by DAPI staining-based flow cytometry; assay type: functional; conditions: TDE = time-dependent effect
[24] = target: CDK6/cyclin D1 (Homo sapiens) (UniProt P24385+Q00534); assay: Inhibition of human CDK6/cyclinD1 assessed as enzyme activity at 10 uM; assay type: protein-complex assay
NCI-H460 [25] = assay: Induction of apoptosis in p53+, pRb+ human NCI-H460 cells assessed as fragmented nuclei/distrupted cell membrane at 1 to 10 uM by DAPI staining-based flow cytometry; assay type: functional; conditions: TDE = time-dependent effect
A549 [26] = assay: Cell cycle arrest in human A549 cells assessed as accumulation of cells at G0/G1 phase at IC50 concentration after 24 hrs by flow cytometry (reference value: 49%); assay type: functional
A549 [27] = assay: Anticancer activity against p53+, pRb+ human A549 cells assessed as reduction in colony formation efficiency at 1.4 uM after 24 hrs by visual count/crystal violet staining method; assay type: functional; conditions: A549, 24 h; outline: as §2
[28] = Cell cycle arrest in mouse BNL-SVA.8 cells assessed as accumulation of cells at G0/G1 phase at IC50 concentration after 48 hrs by flow cytometry (reference value: 64%); assay type: functional
Outline: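 Normal (BNL CL2) and SV40 large T-antigen transformed (BNL SV A.8) mouse embryonic hepatic cells were treated at IC50 or IC70 concentration for 48 h. Analysis was by FACS, with apoptosis taken as % cells in the sub-G1 peak. Untreated cells served as control.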

**Q.** What does the source list for `CN(CCc1c[nH]c2ccccc12)C(=O)c1ccc(-c2ccccc2)cc1`?
**A.** Activity (A549 [1]): 4%; Activity (NCI-H460 [2]): Active; inhibition (A549 [3]): Active; inhibition (Tubulin (Homo sapiens) [4]): Dose-dependent effect; clearance [5]: 88.3 mL/min/kg; Activity (LS174T [6]): Active; Activity (Mus musculus [7]): Non-toxic; Ratio IC50 (Homo sapiens [8]): 84; inhibition (LS174T [9]): Active; inhibition at 3 µM [10]: 50%; Activity (Mus musculus [11]): <= 10%; IC50 [12]: 3.8 µM; Activity (A549 [13]): Active; solubility [14]: 125 µg/mL (≈ 353 µM); Activity (A549 [15]): 89%; Activity (milli optical density/minute) (Tubulin (Homo sapiens) [16]): 0.4; inhibition (Homo sapiens [17]): inactive; IC50 (CDK9/cyclin T1): > 1000 µM; IC50 [18]: 2.6 µM; inhibition (Tubulin (Homo sapiens) [19]): Dose-dependent effect; inhibition [20]: inactive; inhibition [21]: inactive; inhibition in vivo at 100 mg/kg [22]: 80%; Activity (A549 [23]): tde; inhibition [24]: inactive; Activity (NCI-H460 [25]): tde; Activity (A549 [26]): 3%; inhibition at 1.4 µM (A549 [27]): 50%; Activity [28]: 31%
